test system: T1, OR1E2; conditions: stereoisomer not certain
T1 sequence (whole entry): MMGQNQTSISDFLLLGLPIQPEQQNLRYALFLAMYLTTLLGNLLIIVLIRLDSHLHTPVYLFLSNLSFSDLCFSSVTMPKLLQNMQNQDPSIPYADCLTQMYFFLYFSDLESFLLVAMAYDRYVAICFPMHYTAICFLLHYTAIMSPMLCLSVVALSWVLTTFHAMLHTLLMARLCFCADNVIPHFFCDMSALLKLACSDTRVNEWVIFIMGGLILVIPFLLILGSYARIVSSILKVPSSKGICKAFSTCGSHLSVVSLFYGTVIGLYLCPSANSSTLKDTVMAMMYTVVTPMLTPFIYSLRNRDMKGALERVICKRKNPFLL
Method in brief: (§1)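 Whether a receptor–molecule pair is responsive (active) rests on the original authors' judgment that its measured signal was statistically different from baseline. Pairs without that judgment are non-responsive (inactive). Sources used varied assay methods, commonly transient luciferase assays in mammalian cell lines.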
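Also: active if original authors judged signal statistically different from baseline.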

| SMILES | odorant receptor agonist call |
| --- | --- |
| CC1=C(O)C(=O)C(C)O1 (stereo not drawn) | inactive |
| CCC1OC(=O)C(O)=C1C (stereo not drawn) | inactive |
| CC1=C(O)C(=O)OC1C (stereo not drawn) | inactive |
| CCCC(S)CCOC(C)=O (stereo not drawn) | inactive |
| Cc1cnc(C)c(C)n1 | inactive |
| CCCCCCC=CCCC=O | inactive |
| CC1=NC(C)C(C)S1 (stereo not drawn) | inactive |
| CCC1OC(C)=C(O)C1=O (stereo not drawn) | inactive |

molecular target: T2, OR1F1 (Homo sapiens) (UniProt O43749); conditions: stereoisomer not certain
T2 sequence (whole entry): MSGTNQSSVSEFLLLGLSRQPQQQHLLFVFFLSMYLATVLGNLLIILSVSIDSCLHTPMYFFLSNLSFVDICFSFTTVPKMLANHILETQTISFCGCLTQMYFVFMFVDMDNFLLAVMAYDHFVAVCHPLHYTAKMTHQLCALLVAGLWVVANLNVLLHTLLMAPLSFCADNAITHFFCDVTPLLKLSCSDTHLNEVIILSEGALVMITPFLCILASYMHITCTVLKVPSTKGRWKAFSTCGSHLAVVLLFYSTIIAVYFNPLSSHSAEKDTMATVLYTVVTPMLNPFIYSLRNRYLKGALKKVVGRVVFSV
Method in brief: as §1

| SMILES | odorant receptor agonist call |
| --- | --- |
| CC1=C(O)C(=O)C(C)O1 (stereo not drawn) | inactive |
| CC1CCCCCCCCCCCCC(=O)C1 (stereo not drawn) | inactive |
| CCC1OC(=O)C(O)=C1C (stereo not drawn) | inactive |
| CC1=C(O)C(=O)OC1C (stereo not drawn) | inactive |
| CC(CO)CS (stereo not drawn) | inactive |
| CCC(S)C(C)CO (stereo not drawn) | inactive |
| CCCC(S)CCOC(C)=O (stereo not drawn) | inactive |
| CCCCCC(=O)C(C)C(C)=O (stereo not drawn) | inactive |
| Cc1cnc(C)c(C)n1 | inactive |
| CCCCC(S)C(C)CO (stereo not drawn) | inactive |
| CCCCCCC=CCCC=O | inactive |
| CC1=NC(C)C(C)S1 (stereo not drawn) | inactive |
| CCCCCC(S)C(C)CO (stereo not drawn) | inactive |
| CCC1OC(C)=C(O)C1=O (stereo not drawn) | inactive |
| CC(=O)c1c(C)c([N+](=O)[O-])c(C(C)(C)C)c([N+](=O)[O-])c1C | inactive |

Reference: the M2OR odorant receptor database
